Experimental data reported in ChEMBL document CHEMBL4808225, “Discovery and Characterization of Selective and Ligand-Efficient DYRK Inhibitors” (J Med Chem, 2021).
Converted amounts (≈) assume the structure as drawn.

Key:
[1] = target: Dual specificity tyrosine-phosphorylation-regulated kinase 1A (Homo sapiens, UniProt Q13627); test: Displacement of Kinase tracer 236 from biotinylated DYRK1A (unknown origin) expressed in Escherichia coli BL21 (DE3) incubated for 1.5 hrs by TR-FRET assay
[2] = Metabolic stability in human liver microsomes; assay type: ADME, Microsome; settings: read-out: Stabilty
[3] = Metabolic stability in rat liver microsomes; assay type: ADME, Microsome; settings: read-out: Stabilty
[4] = Thermodynamic solubility of the compound at pH 6.8; assay type: physicochemical; settings: buffer, read-out: Therm_solubility
How it was run: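 Thermodynamic solubility measured at pH 6.8 in a single experiment, reported in […].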

[5] = target: Dual specificity tyrosine-phosphorylation-regulated kinase 1B (Homo sapiens) (UniProt Q9Y463); test: Inhibition of wild-type human full length DYRK1B (M1 to S629 residues) expressed in bacterial expression system assessed as remaining activity at 1 uM by Kinomescan method relative to control
How it was run: (§1)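 KINOMEscan competition binding panel run with inhibitor at 1 μM; read-out is remaining kinase activity (percent of control).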

[6] = target: T1, Dual specificity tyrosine-phosphorylation-regulated kinase 2 (Homo sapiens) (UniProt Q92630); test: Inhibition of wild-type human full length DYRK2 (M1 to S528 residues) expressed in mammalian expression system assessed as remaining activity at 1 uM by Kinomescan method relative to control; how it was run: as §1
T1 sequence (whole entry): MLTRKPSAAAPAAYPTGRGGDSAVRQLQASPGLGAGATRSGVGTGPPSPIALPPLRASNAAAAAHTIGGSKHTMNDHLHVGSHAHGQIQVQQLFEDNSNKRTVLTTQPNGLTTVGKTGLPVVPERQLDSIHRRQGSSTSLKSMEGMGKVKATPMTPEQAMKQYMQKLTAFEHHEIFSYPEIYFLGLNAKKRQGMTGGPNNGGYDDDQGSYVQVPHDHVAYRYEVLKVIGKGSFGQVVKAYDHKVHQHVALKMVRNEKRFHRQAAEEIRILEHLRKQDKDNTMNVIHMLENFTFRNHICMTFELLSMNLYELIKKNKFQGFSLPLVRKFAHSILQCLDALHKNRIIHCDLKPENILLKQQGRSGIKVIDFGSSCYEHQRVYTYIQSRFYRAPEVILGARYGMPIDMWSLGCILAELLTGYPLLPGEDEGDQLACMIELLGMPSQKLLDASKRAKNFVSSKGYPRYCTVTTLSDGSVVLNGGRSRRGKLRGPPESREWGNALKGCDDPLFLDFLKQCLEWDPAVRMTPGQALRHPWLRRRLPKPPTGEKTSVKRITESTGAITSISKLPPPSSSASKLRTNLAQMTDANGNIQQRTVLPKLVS

[7] = target: Dual specificity protein kinase CLK1 (Homo sapiens, UniProt P49759); test: Inhibition of wild-type human full length CLK1 (M1 to I484 residues) expressed in bacterial expression system assessed as remaining activity at 1 uM by Kinomescan method relative to control; how it was run: as §1
[8] = target: Dual specificity protein kinase CLK2 (Homo sapiens) (UniProt P49760); test: Inhibition of wild-type human partial length CLK2 (D144 to R498 residues) expressed in bacterial expression system assessed as remaining activity at 1 uM by Kinomescan method relative to control; how it was run: as §1
[9] = target: Dual specificity protein kinase CLK3 (Homo sapiens) (UniProt P49761); test: Inhibition of wild-type human full length CLK3 (M1 to R490 residues) expressed in bacterial expression system assessed as remaining activity at 1 uM by Kinomescan method relative to control; how it was run: as §1
[10] = target: Cyclin-dependent kinase 2 (Homo sapiens) (UniProt P24941); test: Inhibition of wild-type human full length CDK2 (M1 to L298 residues) expressed in bacterial expression system assessed as remaining activity at 1 uM by Kinomescan method relative to control; how it was run: as §1
[11] = target: Glycogen synthase kinase-3 beta (Homo sapiens) (UniProt P49841); test: Inhibition of wild-type human full length GSK3B (M1 to T433 residues) expressed in mammalian expression system assessed as remaining activity at 1 uM by Kinomescan method relative to control; how it was run: as §1
Chain of Glycogen synthase kinase-3 beta (Homo sapiens) (P49841 whole entry, looked up, the tested form may be a part): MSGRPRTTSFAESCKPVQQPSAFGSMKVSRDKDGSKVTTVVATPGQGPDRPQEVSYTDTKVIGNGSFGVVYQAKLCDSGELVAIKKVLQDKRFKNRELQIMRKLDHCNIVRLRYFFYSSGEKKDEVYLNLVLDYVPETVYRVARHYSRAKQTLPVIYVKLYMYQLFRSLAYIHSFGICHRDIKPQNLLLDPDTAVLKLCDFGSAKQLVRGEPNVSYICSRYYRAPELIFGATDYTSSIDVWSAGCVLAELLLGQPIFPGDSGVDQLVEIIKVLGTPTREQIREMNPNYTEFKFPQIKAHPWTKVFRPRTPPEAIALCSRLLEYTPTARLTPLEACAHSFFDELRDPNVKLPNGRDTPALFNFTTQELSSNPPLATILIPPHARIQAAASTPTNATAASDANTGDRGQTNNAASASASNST

Chain of Dual specificity tyrosine-phosphorylation-regulated kinase 1B (Homo sapiens) (Q9Y463 whole entry, looked up, the tested form may be a part): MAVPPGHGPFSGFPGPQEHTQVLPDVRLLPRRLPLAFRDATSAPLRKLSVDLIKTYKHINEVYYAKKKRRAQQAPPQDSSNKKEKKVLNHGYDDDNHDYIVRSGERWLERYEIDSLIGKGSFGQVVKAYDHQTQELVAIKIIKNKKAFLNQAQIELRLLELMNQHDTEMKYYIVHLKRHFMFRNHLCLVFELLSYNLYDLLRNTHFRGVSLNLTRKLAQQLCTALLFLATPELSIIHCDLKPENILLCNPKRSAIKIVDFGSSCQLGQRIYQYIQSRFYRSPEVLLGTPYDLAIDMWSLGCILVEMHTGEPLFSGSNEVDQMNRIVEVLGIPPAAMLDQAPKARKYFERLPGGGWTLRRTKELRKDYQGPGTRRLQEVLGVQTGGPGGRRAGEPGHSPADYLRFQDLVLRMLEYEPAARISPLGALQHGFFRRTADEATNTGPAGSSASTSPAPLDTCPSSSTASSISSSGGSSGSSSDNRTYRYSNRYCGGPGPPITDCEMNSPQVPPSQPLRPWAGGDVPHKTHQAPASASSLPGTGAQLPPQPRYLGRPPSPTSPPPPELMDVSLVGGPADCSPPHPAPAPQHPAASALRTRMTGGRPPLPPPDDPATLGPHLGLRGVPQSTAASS
Chain of Dual specificity protein kinase CLK1 (P49759 whole entry, looked up, the tested form may be a part): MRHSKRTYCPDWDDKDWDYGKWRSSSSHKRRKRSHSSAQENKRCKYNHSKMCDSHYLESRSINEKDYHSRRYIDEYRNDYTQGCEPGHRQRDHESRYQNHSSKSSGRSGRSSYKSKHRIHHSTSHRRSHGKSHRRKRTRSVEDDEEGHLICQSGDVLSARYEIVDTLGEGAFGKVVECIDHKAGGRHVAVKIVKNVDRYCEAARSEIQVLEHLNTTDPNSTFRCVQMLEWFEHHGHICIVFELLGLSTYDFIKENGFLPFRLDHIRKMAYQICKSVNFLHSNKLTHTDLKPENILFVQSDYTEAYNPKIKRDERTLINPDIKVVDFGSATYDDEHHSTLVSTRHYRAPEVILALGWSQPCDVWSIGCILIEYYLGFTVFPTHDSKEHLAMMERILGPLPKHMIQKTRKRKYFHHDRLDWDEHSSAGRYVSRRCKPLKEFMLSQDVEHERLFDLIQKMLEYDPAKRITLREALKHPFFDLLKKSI
Chain of Dual specificity protein kinase CLK3 (Homo sapiens) (P49761 whole entry, looked up, the tested form may be a part): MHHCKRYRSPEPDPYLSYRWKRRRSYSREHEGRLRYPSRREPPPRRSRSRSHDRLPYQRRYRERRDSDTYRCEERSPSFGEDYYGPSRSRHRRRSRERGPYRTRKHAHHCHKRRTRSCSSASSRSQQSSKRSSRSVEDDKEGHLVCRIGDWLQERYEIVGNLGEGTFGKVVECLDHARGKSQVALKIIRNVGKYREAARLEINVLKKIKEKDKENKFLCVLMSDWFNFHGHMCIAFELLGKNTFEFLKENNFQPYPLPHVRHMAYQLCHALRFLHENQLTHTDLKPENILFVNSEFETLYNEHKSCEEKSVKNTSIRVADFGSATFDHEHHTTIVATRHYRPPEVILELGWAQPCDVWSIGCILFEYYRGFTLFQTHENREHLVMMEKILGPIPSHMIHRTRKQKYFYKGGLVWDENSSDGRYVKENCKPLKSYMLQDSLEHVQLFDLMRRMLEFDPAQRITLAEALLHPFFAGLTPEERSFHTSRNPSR
Chain of Dual specificity protein kinase CLK2 (Homo sapiens) (P49760 whole entry, looked up, the tested form may be a part): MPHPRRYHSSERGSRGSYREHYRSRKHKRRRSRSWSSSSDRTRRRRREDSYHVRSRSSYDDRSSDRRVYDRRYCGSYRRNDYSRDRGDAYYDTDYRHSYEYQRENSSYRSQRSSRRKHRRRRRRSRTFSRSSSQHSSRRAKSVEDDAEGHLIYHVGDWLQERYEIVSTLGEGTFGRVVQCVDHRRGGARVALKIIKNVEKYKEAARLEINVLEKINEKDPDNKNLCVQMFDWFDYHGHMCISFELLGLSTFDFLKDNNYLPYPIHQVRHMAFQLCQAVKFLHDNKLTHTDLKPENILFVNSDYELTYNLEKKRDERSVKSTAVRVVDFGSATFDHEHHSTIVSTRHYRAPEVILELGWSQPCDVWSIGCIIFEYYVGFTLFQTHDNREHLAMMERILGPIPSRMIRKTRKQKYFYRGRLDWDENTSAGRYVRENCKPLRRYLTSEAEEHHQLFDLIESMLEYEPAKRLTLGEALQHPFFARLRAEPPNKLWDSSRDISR

## COc1cc(-c2cnn3ncccc23)nc(N(C)C)n1
[1]
  IC50: > 100000 nM

## c1cnn2ncc(-c3ccnc(N4CC5CCCC5C4)n3)c2c1 (centres undefined)
[1]
  IC50: 1230 nM

## FC1CCN(c2nccc(-c3cnn4ncccc34)n2)C1 (single isomer, unassigned)
[1]
  IC50: 66.1 nM
[2]
  microsomal CLint: 296 µL/min/mg
[3]
  microsomal CLint: 130 µL/min/mg
[4]
  solubility thermodynamic: 40 µg/mL (≈ 141 µM)
[5]
  Activity: 34%
[6]
  Activity: 39%
[7]
  Activity: 48%
[8]
  Activity: 62%
[9]
  Activity: 96%
[10]
  Activity: 95%
[11]
  Activity: 98%

## CN(CCCC(F)(F)F)c1nccc(-c2cnn3ncccc23)n1
[1]
  IC50: 100 nM

## Cc1cnn2ncc(-c3ccnc(N(C)C)n3)c2c1
[1]
  IC50: 115 nM
[2]
  microsomal CLint: 160 µL/min/mg
[3]
  microsomal CLint: 164 µL/min/mg
[4]
  solubility thermodynamic: 10 µg/mL (≈ 39.3 µM)
[5]
  Activity: 1.6%
[6]
  Activity: 25%
[7]
  Activity: 15%
[8]
  Activity: 13%
[9]
  Activity: 76%
[10]
  Activity: 89%
[11]
  Activity: 100%

## CC1CCCN1c1nccc(-c2cnn3ncccc23)n1 (centres undefined)
[1]
  IC50: 110 nM
[2]
  microsomal CLint: 328 µL/min/mg
[3]
  microsomal CLint: 929 µL/min/mg
[4]
  solubility thermodynamic: 10 µg/mL (≈ 35.7 µM)
[5]
  Activity: 81%
[6]
  Activity: 66%
[7]
  Activity: 71%
[8]
  Activity: 61%
[9]
  Activity: 100%
[10]
  Activity: 100%
[11]
  Activity: 92%

## CN(C)c1nccc(-c2cnc3cccnn23)n1
[1]
  IC50: 55000 nM

## CN(c1ccccc1)c1nccc(-c2cnn3ncccc23)n1
[2]
  microsomal CLint: 450 µL/min/mg
[3]
  microsomal CLint: 340 µL/min/mg
[4]
  solubility thermodynamic: 50 µg/mL (≈ 165 µM)

## CN(C)c1cccc(-c2cnn3ncccc23)n1
[1]
  IC50: 912 nM

## CC(C)N(c1nccc(-c2cnn3ncccc23)n1)C1CC1
[1]
  IC50: 1200 nM

## C[C@H]1CCN(c2nccc(-c3cnn4ncccc34)n2)C1
[1]
  IC50: 115 nM
[2]
  microsomal CLint: 378 µL/min/mg
[3]
  microsomal CLint: 448 µL/min/mg
[4]
  solubility thermodynamic: 20 µg/mL (≈ 71.3 µM)
[5]
  Activity: 7.2%
[6]
  Activity: 15%
[7]
  Activity: 17%
[8]
  Activity: 16%
[9]
  Activity: 88%
[10]
  Activity: 100%
[11]
  Activity: 77%

## F[C@H]1CCN(c2nccc(-c3cnn4ncccc34)n2)C1
[1]
  IC50: 186 nM

## CN(C)c1ncc(Br)c(-c2cnn3ncccc23)n1
[1]
  IC50: 1580 nM

## CN(C)c1nccc(-c2cn(C)c3ncccc23)n1
[1]
  IC50: 11700 nM

## CCn1cc(-c2ccnc(N(C)C)n2)c2cccnc21
[1]
  IC50: 7760 nM

## CC1(F)CN(c2nccc(-c3cnn4ncccc34)n2)C1
[1]
  IC50: 372 nM

## c1cnn2ncc(-c3ccnc(N4CC5CC5C4)n3)c2c1 (centres undefined)
[1]
  IC50: 309 nM

## COc1ncc(-c2ccnc(N(C)C)n2)s1
[1]
  IC50: 3980 nM

## CC1CCN(c2nccc(-c3cnn4ncccc34)n2)C1 (single isomer, unassigned) [listing 1 of 2 here]
[5]
  Activity: 9.1%
[6]
  Activity: 25%
[7]
  Activity: 16%
[8]
  Activity: 15%
[9]
  Activity: 73%
[10]
  Activity: 95%
[11]
  Activity: 100%

## c1cnn2ncc(-c3ccnc(N4CC5(COC5)C4)n3)c2c1
[1]
  IC50: 513 nM

## CC(C)c1cc(-c2cnn3ncccc23)nc(N(C)C)n1
[1]
  IC50: 19100 nM

## CC1CCN(c2nccc(-c3cnn4ncccc34)n2)C1 (centres undefined)
[1]
  IC50: 204 nM

## CN(C)c1nccc(-c2cn(C)c3cnccc23)n1
[1]
  IC50: 977 nM

## CN(C)c1cc(-c2cnn3ncccc23)ccn1
[1]
  IC50: 676 nM

## Cc1cc(-c2cnn3ncccc23)nc(N(C)C)n1
[1]
  IC50: 11700 nM

## COc1ccc2c(-c3ccnc(N(C)C)n3)cnn2n1
[1]
  IC50: 2630 nM

## CN(C)c1nccc(-c2ccc(=O)n(C)c2)n1
[1]
  IC50: 7940 nM

## CN(C)c1nc2c(c(-c3cnn4ncccc34)n1)COC2
[1]
  IC50: 7410 nM

## CN(C)c1nccc(-c2cnc3ccccn23)n1
[1]
  IC50: 692 nM

## COCCCN(C)c1nccc(-c2cnn3ncccc23)n1
[1]
  IC50: 219 nM

## COc1cnc(N(C)C)nc1-c1cnn2ncccc12
[1]
  IC50: 1170 nM

## CN(CCC(F)(F)F)c1nccc(-c2cnn3ncccc23)n1
[1]
  IC50: 229 nM

## Cc1nn2ncccc2c1-c1ccnc(N(C)C)n1
[1]
  IC50: 30900 nM

## CN(C)c1nccc(-c2cnn3ccccc23)n1
[1]
  IC50: 891 nM

## c1cnn2ncc(-c3ccnc(N4CCC5CNCC54)n3)c2c1 (centres undefined)
[1]
  IC50: 1660 nM

## CN(C)c1nc(Cl)cc(-c2cnn3ncccc23)n1
[1]
  IC50: 1350 nM

## Cc1ccc2c(-c3ccnc(N(C)C)n3)cnn2n1
[1]
  IC50: 871 nM

## CN(C)c1nccc(-c2c[nH]c3cnccc23)n1
[1]
  IC50: 1020 nM

## CN(C)c1ncc(I)c(-c2cnn3ncccc23)n1
[1]
  IC50: 1620 nM

## CCCN(c1nccc(-c2cnn3ncccc23)n1)C(C)C
[1]
  IC50: 759 nM

## CN(C)c1nccc(-c2c[nH]c3ncccc23)n1
[1]
  IC50: 135 nM
[2]
  microsomal CLint: 154 µL/min/mg
[3]
  microsomal CLint: 234 µL/min/mg

## N[C@H]1CCN(c2nccc(-c3cnn4ncccc34)n2)C1
[2]
  microsomal CLint: 199 µL/min/mg
[3]
  microsomal CLint: 48 µL/min/mg
[4]
  solubility thermodynamic: 1920 µg/mL (≈ 6820 µM)
[5]
  Activity: 18%
[6]
  Activity: 29%
[7]
  Activity: 36%
[8]
  Activity: 72%
[9]
  Activity: 95%
[10]
  Activity: 100%
[11]
  Activity: 100%

## Cc1cnc(N(C)C)nc1-c1cnn2ncccc12
[1]
  IC50: 2820 nM

## c1cnn2ncc(-c3ccnc(N4CCC5(CCOC5)C4)n3)c2c1 (centres undefined)
[1]
  IC50: 269 nM

## CCCN(CCOC)c1nccc(-c2cnn3ncccc23)n1
[1]
  IC50: 316 nM

## Cc1cccc(N(C)c2nccc(-c3cnn4ncccc34)n2)c1
[1]
  IC50: 79.4 nM
[3]
  microsomal CLint: 784 µL/min/mg

## Cc1ccnn2ncc(-c3ccnc(N(C)C)n3)c12
[1]
  IC50: 724 nM

## CC1CCN(c2nccc(-c3cnn4ncccc34)n2)C1 (single isomer, unassigned) [listing 2 of 2 here]
[1]
  IC50: 148 nM
[2]
  microsomal CLint: 389 µL/min/mg
[3]
  microsomal CLint: 184 µL/min/mg
[4]
  solubility thermodynamic: 50 µg/mL (≈ 178 µM)

## CN(C)C1CCN(c2nccc(-c3cnn4ncccc34)n2)C1 (centres undefined)
[1]
  IC50: 245 nM

## CN(C)c1ncc(C(F)(F)F)c(-c2cnn3ncccc23)n1
[1]
  IC50: 12900 nM

## CC1(C)CCN(c2nccc(-c3cnn4ncccc34)n2)C1
[1]
  IC50: 427 nM

## NC1CCN(c2nccc(-c3cnn4ncccc34)n2)C1 (single isomer, unassigned)
[2]
  microsomal CLint: 40 µL/min/mg
[3]
  microsomal CLint: 66 µL/min/mg
[4]
  solubility thermodynamic: 4370 µg/mL (≈ 15500 µM)
[5]
  Activity: 10%
[6]
  Activity: 28%
[7]
  Activity: 47%
[8]
  Activity: 51%
[9]
  Activity: 89%
[10]
  Activity: 86%
[11]
  Activity: 100%
